Published values collected from several papers.
Compare with care: the assays were run in different laboratories.
Observed: metabolic stability
Species: human

| SMILES | test system | setting | half-life [min] |
| --- | --- | --- | --- |
| CN(C)CCOc1ccc2c(=O)c3c([nH]c2c1)CCCC3 | liver microsomes | 1 µM, pH 7.4 | > 60 |
| COc1ccc(Cn2cc(CO[C@@H]3O[C@H]4[C@H](OC[C@H]4O)[C@H]3O)nn2)cc1 | liver microsomes | – | 120 |
| CCCN(CCC)CCOc1ccc2c(=O)c3c([nH]c2c1)CCCC3 | liver microsomes | 1 µM, pH 7.4 | > 60 |
| O=c1c2cc(Cl)ccc2[nH]c(=S)n1Cc1ccc(-c2nnn[nH]2)nc1 | liver microsomes | 1 µM, pH 7.4 | > 186 |
| C=CCn1c(=O)c2cnc(Nc3ccc(N4CCN(C)CC4)cc3)nc2n1-c1ccc2c(n1)[C@@](O)(CC)CC2 | hepatocytes | – | 93 |
| O=C(O)Cc1ccccc1Nc1c(Cl)cccc1Cl | liver microsomes | 1 µM | 12 |
| OCc1ccc(-c2nn(Cc3ccccc3)c3ccccc23)o1 | hepatocytes | – | 6.6 |
| O=c1c2c([nH]c3cc(Oc4ccc(OC(F)(F)F)cc4)c(F)cc13)CCCC2 | liver microsomes | 1 µM, pH 7.4 | 19.1 |
| c1ccc(Oc2ccc(Nc3c4c(nc5ccccc35)CCC4)cc2)cc1 | liver microsomes | 0.5 µM | 57 |
| COCC(=O)OCc1cc2[nH]c(=S)n(Cc3cccnc3)c(=O)c2cc1Cl | liver microsomes | 1 µM, pH 7.4 | < 5 |
| CCCN(CCC)CCCOc1ccc2c(=O)c3c([nH]c2c1)CCCC3 | liver microsomes | 1 µM, pH 7.4 | 37.3 |
| O=C(O)Cc1ccccc1Nc1c(Cl)cccc1Cl | liver microsomes | 2 µM, pH 7.4 | 8.3 |
| NC(=NCCC[C@@H](C(=O)NCc1ccccc1)n1cc(-c2ccc(-c3ccccc3)cc2)nn1)c1ccc([N+](=O)[O-])o1 | liver microsomes | – | 29 |
| Cc1c(C)n(Cc2cccc(OC(C)(C)C(=O)O)c2)c2ccc(C(=O)N[C@@H](C)c3ccc(C(C)(C)C)cc3)cc12 | liver microsomes | – | > 60 |
| Cc1cc2c(C(=O)O)cccc2n1-c1nc2c(c(NCc3ccccc3)n1)CCCN2 | liver microsomes | 1 µM, pH 7.4 | > 120 |
| Cc1ccc(OCC(=O)N[C@@H](Cc2c[nH]c3ccccc23)C(=O)OC(C)C)cc1 | liver microsomes | 20 mM | 352 |
| O=c1c2cc(Cl)ncc2[nH]c(=S)n1Cc1cccnc1 | liver microsomes | 1 µM, pH 7.4 | > 186 |
| CCN(CC)CCNC(=O)c1c(C)[nH]c(/C=C2\C(=O)Nc3ccc(F)cc32)c1C | liver microsomes | 1 µM, pH 7.4 | 1630 |
| Cc1cccc(CNC(=O)c2cn(CCNC(=O)c3ccccc3Sc3c([N+](=O)[O-])ncn3C)c3cc4c(cc3c2=O)OCO4)n1 | blood | 1 µM, whole blood | 509 |
| O=c1c2c([nH]c3cc(Nc4ccc(OC(F)(F)F)cc4)ccc13)CCCC2 | liver microsomes | 1 µM, pH 7.4 | 20.7 |
| Cc1[nH]c(C)c(S(=O)(=O)Nc2ccc(C(F)(F)F)c(Cl)c2)c1C(=O)N(C)C | liver microsomes | – | 8.7 |
| O=c1c2c([nH]c3cc(OC(F)(F)F)ccc13)CCCC2 | liver microsomes | 1 µM, pH 7.4 | 8.01 |
| Cc1ncsc1-c1ccc([C@H](CC(=O)N2CCN(c3ccc(C#Cc4ccc(C(=O)N5CCC(n6cc(-c7ccc8c(c7)CCN8C(=O)Cc7cccc(OC(F)(F)F)c7)c7c(N)ncnc76)CC5)cc4)cn3)CC2)NC(=O)[C@@H]2C[C@@H](O)CN2C(=O)[C@@H](NC(=O)C2(F)CC2)C(C)(C)C)cc1 | hepatocytes | 1 µM | > 120 |
| CCCN(CCC)CCNc1ccc2c(=O)c3c([nH]c2c1)CCCC3 | liver microsomes | 1 µM, pH 7.4 | > 60 |
| COc1cc(-c2cc(C(C)=O)n3ccccc23)c(OC)cc1Cn1ccnc1 | liver microsomes | pH 7.4 | > 120 |
| O=c1c2ccc(Oc3cccc(OC(F)(F)F)c3)cc2[nH]c2cc(Cl)cc(F)c12 | liver microsomes | 1 µM, pH 7.4 | > 60 |
| CN(C)CC(=O)OCc1cc2[nH]c(=S)n(Cc3cccnc3)c(=O)c2cc1Cl | liver microsomes | 1 µM, pH 7.4 | < 5 |
